We go through 8 compounds from ChEMBL document CHEMBL4152290, “1H-Benzo[d]imidazoles and 3,4-dihydroquinazolin-4-ones: Design, synthesis and antitubercular activity” (Eur J Med Chem, 2018).

Each structure is given as a SMILES string. In brackets after ≈: the same amount, converted by molar mass.

In one experiment the test system is Mycobacterium tuberculosis. Put plainly: Antitubercular activity against multidrug-resistant Mycobacterium tuberculosis isolate CDCT10 harboring rpoB/katG mutant gene after 7 days by resazurin dye based assay. The format is functional. The essentials:
(§1)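 Resazurin microtiter MIC in 7H9 with 10% ADC. Two-fold dilutions from 1 mg/mL DMSO stocks span 25.0–0.05, 10.0–0.02 or 0.02–0.0004 µg/mL, with 2.5% DMSO final. Inoculum is bead-declumped culture grown in 7H9/10% OADC/0.05% Tween 80, diluted to OD600 0.006. Plates run 7 days at 37 °C, then 0.01% resazurin for 48 h. MIC is the lowest concentration preventing the blue-to-pink change. Three independent tests.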
The MIC is the smallest concentration in the dilution series that meets the test's criterion for growth inhibition. Turning to `O=C(CSc1nc2ccccc2c(=O)[nH]1)NCC1CCCCC1`, the minimum inhibitory concentration (MIC) came to 0.93 µM (≈ 0.308 µg/mL).

On to `O=C(CSc1nc2ccccc2c(=O)[nH]1)NC1CCCCCC1`, for which the MIC is 0.48 µM (≈ 0.159 µg/mL).

Take `CC1CCCC(NC(=O)CSc2nc3ccccc3c(=O)[nH]2)C1` (configuration not stated): the MIC amounted to 0.94 µM (≈ 0.312 µg/mL). Compared with the last compound, the MIC is about 2-fold higher.

With `CC1CCC(NC(=O)CSc2nc3ccccc3c(=O)[nH]2)CC1` (configuration not stated), the MIC was 0.24 µM (≈ 0.0795 µg/mL).

The compound `NNC(=O)c1ccncc1` [ISONIAZID] came in with an MIC of 45.6 µM (≈ 6.25 µg/mL).

The compound `O=C(CSc1nc2ccccc2c(=O)[nH]1)NC1CCCCC1` returned an MIC of 0.5 µM (≈ 0.159 µg/mL).

Turning to `CC1CCCCC1NC(=O)CSc1nc2ccccc2c(=O)[nH]1` (configuration not stated), the MIC amounted to 0.95 µM (≈ 0.315 µg/mL).

Turning to `C[C@H]1CC[C@H](NC(=O)CSc2nc3ccccc3c(=O)[nH]2)CC1`, the minimum inhibitory concentration (MIC) was 0.12 µM (≈ 0.0398 µg/mL). Compared with the last compound, the MIC is about 7.9-fold lower.

The subject of the next experiment is Mycobacterium tuberculosis. The experiment is described as follows: Antitubercular activity against multidrug-resistant Mycobacterium tuberculosis isolate CDCT16 harboring rpoB/katG/inhA mutant gene after 7 days by resazurin dye based assay. The format is functional. The essentials: as §1
A general note: Resazurin is reduced to fluorescent resorufin, in cell work by metabolically active cells.
Turning to `O=C(CSc1nc2ccccc2c(=O)[nH]1)NCC1CCCCC1`, the MIC was 0.93 µM (≈ 0.308 µg/mL).

`O=C(CSc1nc2ccccc2c(=O)[nH]1)NC1CCCCCC1`: the MIC was 0.93 µM (≈ 0.308 µg/mL).

In turn, `CC1CCCC(NC(=O)CSc2nc3ccccc3c(=O)[nH]2)C1` (configuration not stated) displayed an MIC of 0.9 µM (≈ 0.298 µg/mL).

In the case of `CC1CCC(NC(=O)CSc2nc3ccccc3c(=O)[nH]2)CC1` (configuration not stated), the MIC came out at 0.48 µM (≈ 0.159 µg/mL). This MIC is about 1.9-fold lower than that of the compound before.

With `NNC(=O)c1ccncc1` [ISONIAZID], the MIC was greater than 729.2 µM.

`O=C(CSc1nc2ccccc2c(=O)[nH]1)NC1CCCCC1` gave an MIC of 0.97 µM (≈ 0.308 µg/mL).

As for `CC1CCCCC1NC(=O)CSc1nc2ccccc2c(=O)[nH]1` (configuration not stated), the MIC turned out to be 3.9 µM (≈ 1.29 µg/mL).

The compound `C[C@H]1CC[C@H](NC(=O)CSc2nc3ccccc3c(=O)[nH]2)CC1` had an MIC of 0.24 µM (≈ 0.0795 µg/mL).

The subject of another experiment is Mycobacterium tuberculosis. Put plainly: Antitubercular activity against isoniazid/ethambutol-resistant Mycobacterium tuberculosis isolate CDCT27 harboring katG mutant gene after 7 days by resazurin dye based assay. Type of experiment: functional. The method, boiled down: as §1
The compound `O=C(CSc1nc2ccccc2c(=O)[nH]1)NCC1CCCCC1` had an MIC of 0.48 µM (≈ 0.159 µg/mL).

`O=C(CSc1nc2ccccc2c(=O)[nH]1)NC1CCCCCC1`: the MIC was 0.24 µM (≈ 0.0795 µg/mL). This MIC lies about 2-fold lower than the previous one.

The compound `CC1CCCC(NC(=O)CSc2nc3ccccc3c(=O)[nH]2)C1` (configuration not stated) returned an MIC of 0.24 µM (≈ 0.0795 µg/mL).

`CC1CCC(NC(=O)CSc2nc3ccccc3c(=O)[nH]2)CC1` (configuration not stated) displayed an MIC of 0.12 µM (≈ 0.0398 µg/mL).

The compound `NNC(=O)c1ccncc1` [ISONIAZID] showed an MIC of 182.3 µM (≈ 25 µg/mL).

The compound `O=C(CSc1nc2ccccc2c(=O)[nH]1)NC1CCCCC1` gave an MIC of 0.25 µM (≈ 0.0794 µg/mL).

Turning to `CC1CCCCC1NC(=O)CSc1nc2ccccc2c(=O)[nH]1` (configuration not stated), the minimal inhibitory concentration (MIC) came to 0.96 µM (≈ 0.318 µg/mL).

`C[C@H]1CC[C@H](NC(=O)CSc2nc3ccccc3c(=O)[nH]2)CC1` came in with an MIC of 0.12 µM (≈ 0.0398 µg/mL). Compared with the last compound, the MIC is about 8-fold lower.

For another experiment, the system named is Mycobacterium tuberculosis. The experiment is described as follows: Antitubercular activity against Mycobacterium tuberculosis isolate CDCT28 harboring rpoB mutant gene after 7 days by resazurin dye based assay. Type of experiment: functional. The method, boiled down: as §1
The compound `O=C(CSc1nc2ccccc2c(=O)[nH]1)NCC1CCCCC1` showed an MIC of 0.93 µM (≈ 0.308 µg/mL).

Turning to `O=C(CSc1nc2ccccc2c(=O)[nH]1)NC1CCCCCC1`, the minimum inhibitory concentration (MIC) is 0.48 µM (≈ 0.159 µg/mL).

`CC1CCCC(NC(=O)CSc2nc3ccccc3c(=O)[nH]2)C1` (configuration not stated): the MIC came to 0.93 µM (≈ 0.308 µg/mL).

In turn, `CC1CCC(NC(=O)CSc2nc3ccccc3c(=O)[nH]2)CC1` (configuration not stated) yielded an MIC of 0.24 µM (≈ 0.0795 µg/mL).

Compound `NNC(=O)c1ccncc1` [ISONIAZID] showed an MIC of 2.84 µM (≈ 0.389 µg/mL).

For the compound `O=C(CSc1nc2ccccc2c(=O)[nH]1)NC1CCCCC1`, the MIC is 0.5 µM (≈ 0.159 µg/mL). Against the preceding compound, the MIC is about 5.7-fold lower.

For `CC1CCCCC1NC(=O)CSc1nc2ccccc2c(=O)[nH]1` (configuration not stated), the MIC is 1.9 µM (≈ 0.63 µg/mL).

`C[C@H]1CC[C@H](NC(=O)CSc2nc3ccccc3c(=O)[nH]2)CC1` returned a minimum inhibitory concentration (MIC) of 0.12 µM (≈ 0.0398 µg/mL).
